In ChEMBL document CHEMBL1145053, “Stereoselective synthesis and structure-activity relationship of novel ceramide trafficking inhibitors. (1R,3R)-N-(3-hydroxy-1-hydroxymethyl-3-phenylpropyl)dodecanamide and its analogues” (J Med Chem, 2003):
Values joined by “and” are separate entries in the source; they are usually repeats but may differ in a detail not shown here. Equal entries are not always repeated.

Tests used:
CHO [1] = assay: Effect of compound on de novo synthesis of sphingomyelin (SM) by metabolic labeling of lipids in CHO cells with radioactive serine at 1 uM; type: functional, Cricetulus griseus
Outline: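 CHO-K1 subconfluent monolayers preincubated in serum-free medium with compound at 1 μM, 0.01% (v/v) DMSO, 4 °C for 15 min. L-[14C]serine (0.75 μCi) then added, 33 °C for 2 h. Lipids extracted, TLC-separated, labeled SM quantified by imaging analyzer and normalized to lysate protein. Reported as % of DMSO-only control; mean ± SD, n = 3.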

CHO [2] = assay: Inhibitory concentration on de novo synthesis of sphingomyelin (SM) by metabolic labeling of lipids in CHO cells with radioactive serine; type: functional, cell-based; conditions: Cricetulus griseus
Outline: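 Compound tested at 0 to 1 μM in serum-free medium containing 0.01% (v/v) DMSO. Subconfluent CHO-K1 monolayers were preincubated at 4 °C for 15 min, then pulsed with L-[14C]serine (0.75 μCi) at 33 °C for 2 h. Labeled SM was separated by TLC, imaged, and normalized to cell protein. IC50 came from […] of a single assay series.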

| SMILES | Sphingomyelin synthesis, % of control (CHO [1]) | IC50 (CHO [2]) [nM] |
| --- | --- | --- |
| CCCCCCCCCCCC(=O)N[C@@H](CO)[C@@H](O)[C@@H](O)c1ccccc1 | 57% |  |
| CCCCCCCCCC(=O)N[C@@H](CO)C[C@@H](O)c1ccccc1 |  | 300 |
| CCCCCCCCCCCCCC(=O)N[C@@H](CO)C[C@@H](O)c1ccccc1 |  | 70 |
| CCCCCCCCCCCC(=O)N[C@@H](CO)[C@@H](O)[C@H](O)c1ccccc1 | 40% |  |
| CCCCCCCCCCCC(=O)N[C@@H](CO)[C@H](O)[C@@H](O)c1ccccc1 | 28% |  |
| CCCCCCCCCCCCC(=O)N[C@@H](CO)C[C@@H](O)c1ccccc1 |  | 50 |
| CCCCCCCCCCCC(=O)N[C@@H](COC)C[C@@H](O)c1ccccc1 | 79% |  |
| CCCCCCCCCCC(=O)N[C@@H](CO)C[C@@H](O)c1ccccc1 |  | 110 |
| CCCCCCCCCCCCCCCC(=O)N[C@@H](CO)C[C@@H](O)c1ccccc1 |  | > 1000 |
| CCCCCCCCCCCC(=O)N[C@@H](COC)C[C@@H](OC)c1ccccc1 | 130% |  |
| CCCCCCCCCCCC(=O)N[C@@H](CO)C[C@@H](OC)c1ccccc1 | 119% |  |
| CCCCCCCCCCCC(=O)N[C@@H](CO)[C@H](O)[C@H](O)c1ccccc1 | 17% |  |
| CCCCCCCCCCCCCCCCCC(=O)N[C@@H](CO)C[C@@H](O)c1ccccc1 |  | > 1000 |
| CCCCCCCCCCCCCCCCC(=O)N[C@@H](CO)C[C@@H](O)c1ccccc1 |  | > 1000 |
| CCCCCCCCCCCC(=O)N[C@@H](CO)C[C@@H](O)c1ccccc1 | 8.2% and 4% | 70 |
| CCCCCCCCCCCCCCC(=O)N[C@@H](CO)C[C@@H](O)c1ccccc1 |  | 90 |
